# Screens deposited in PubChem BioAssay by Johns Hopkins Ion Channel Center.
# KCNK9 inh = KCNK9 potassium channel inhibitors, primary screen, HEK293 cells, thallium flux; Potassium channel subfamily K member 9 (Homo sapiens), Q9NPC2; AID 488922, 2010; FluxOR thallium flux fluorescence; stronger effect = lower value; 1.2% of 310,000 active; B-score at 10 µM;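 active = ratio B-score over 3 SD below the library mean, with starting fluorescence within 5 SD of its mean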;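 also: negative B-score means less thallium flux so channel inhibition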
# KCNK3 block = human KCNK3 channel inhibitors, primary screen, CHO cells, FluxOR thallium flux, B-score; Potassium channel subfamily K member 3 (Homo sapiens), O14649; FluxOR fluorescence; stronger effect = lower value; B-score at 10 µM; 0.84% of 340,000 active;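 active = B-score under library mean minus 4 SD, starting fluorescence ratio at most library mean plus 5 SD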;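 also: more negative B-score means stronger inhibition of thallium flux through KCNK3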
# KCNQ1 block = inhibitors of human KCNQ1 channel, primary screen, cell-based, thallium flux, high-throughput. Potassium voltage-gated channel subfamily KQT member 1 (Homo sapiens), P51787. CHO-K1 KCNQ1, FluxOR thallium flux fluorescence; stronger effect = higher value. B-score at 10 µM. 1.3% of 310,000 active. AID 2642, 2010;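 active = compounds whose thallium flux B-score, printed positive for inhibition, exceeds three library SD while starting fluorescence stays within three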;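 also: channel opened by potassium depolarization with thallium stimulus after 20 min compound exposure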
# KCNQ1 pot = potentiators or activators of KCNQ1 channel, primary screen, cell-based, thallium flux, high-throughput. CHO-K1 KCNQ1, thallium flux FluxOR fluorescence; stronger effect = higher value. B-score at 10 µM. 0.35% of 310,000 active. AID 2648, 2010;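 active = fluorescence ratio B-score, a plate-corrected score, at least three library SD, with initial intensity B-score within 5 SD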
#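 assay system = KCNQ1-transfected CHO-K1 cells | medium = assay buffer with matched DMSO | probe or stimulus = depolarizing K+/Tl+ stimulus, K2SO4 and Tl2SO4 each 12.5 mM in 5x stock | dosing = single dose | incubation = dye 90 min, compound 20 min, room temperature | detection = kinetic FluxOR fluorescence, 10 s baseline plus 110 s post-stimulus | evaluation = ratio B score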
# Kir21 block = inhibitors of mouse Kir2.1 inward-rectifier potassium channel; 0.85% of 310,000 active; Inward rectifier potassium channel 2 (Mus musculus), P35561; B-score at 10 µM; HEK293-Kir2.1, FluxOR thallium flux fluorescence; stronger effect = lower value;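 active = fluorescence ratio B-score at or below minus 3 SD of library scores, with starting-brightness B-score within 2 SD, cut at about -4.2 in these data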;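 also: channel flux triggered by added potassium and thallium sulfate stimulus; B-score of peak minus minimum fluorescence over baseline after thallium stimulus; more negative B-score means stronger Kir2.1 block with less thallium influx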
# Target sequence (P35561 whole entry, looked up): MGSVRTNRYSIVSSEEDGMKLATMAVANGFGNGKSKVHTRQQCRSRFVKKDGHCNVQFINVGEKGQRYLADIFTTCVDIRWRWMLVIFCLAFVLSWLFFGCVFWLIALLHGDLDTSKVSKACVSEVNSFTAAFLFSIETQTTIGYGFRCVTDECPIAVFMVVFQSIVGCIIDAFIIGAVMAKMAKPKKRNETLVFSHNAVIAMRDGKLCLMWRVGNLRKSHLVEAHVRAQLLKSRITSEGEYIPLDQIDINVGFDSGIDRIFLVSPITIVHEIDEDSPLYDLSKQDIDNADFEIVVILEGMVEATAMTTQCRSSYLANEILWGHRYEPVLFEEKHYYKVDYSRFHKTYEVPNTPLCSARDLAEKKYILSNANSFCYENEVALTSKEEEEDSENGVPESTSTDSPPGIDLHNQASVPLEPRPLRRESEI
# hERG rescue = hERG rescue from dofetilide block, primary screen, cell-based, CHO-hERG, FluxOR thallium flux, dofetilide IC70 | activation (rescue from dofetilide block), less the hit threshold, % at 10 µM | AID 1511, 2009 | 0.51% of 310,000 active | dofetilide IC70 present | Voltage-gated inwardly rectifying potassium channel KCNH2 (Homo sapiens), Q12809;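 active = activation above the mean of controls blocked by dofetilide plus 5 SD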;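 also: thallium influx through hERG after potassium depolarization seen as dye fluorescence rise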
# An asterisk follows results filed as active; i = inactive; · = no result shown. This is a sample that favours compounds with a hit; in the whole collection about 3.7% have one here.
SMILES,KCNK9 inh,KCNK3 block,KCNQ1 block,KCNQ1 pot,Kir21 block,hERG rescue
Nn1c(=S)[nH]c2sc3c(c2c1=O)CCCC3,i,i,i,i,0.49,-3
CC(C)=CCc1cc(-c2oc3cc(O)cc(O)c3c(=O)c2O)ccc1O,i,i,i,i,0.58,-13
Cc1ccc(Nc2nnc(-c3ccc(N4CCOCC4)c([N+](=O)[O-])c3)c3ccccc23)cc1,i,i,7*,i,-0.05,-10
Cc1ccc(C(=O)c2cc([N+](=O)[O-])ccc2N2CCCCC2)cc1,-7.4*,i,i,i,1.7,-12
CC(=O)C1=NN(c2ccccc2)C(c2ccc3c(c2)OCO3)N1c1ccc(N2CCOCC2)cc1 (centres undefined),i,i,i,i,-1,-8
Cc1ccccc1S(=O)(=O)Oc1cccc2c(O)cccc12,i,i,i,i,-4.3*,-9
COc1cccc(CN2CCN(c3ccc(F)cc3)C2=O)c1,i,i,i,i,1.3,-1
CCCN(CCC)Cc1c(C(=O)N/N=C/C(C)=C\c2ccco2)nnn1-c1nonc1N,i,i,i,16*,0.08,-14
Cc1cc(SCC(=O)c2ccc(O)c(O)c2)n2nc(C)c(-c3ccccc3)c2n1,i,i,i,i,1.9,-7
O=C(O)c1ccc(COc2ccccc2Cl)cc1,i,i,i,i,-2.6,-9
S=c1[nH]c2ccc(Cl)cc2s1,i,i,i,69*,0.39,53*
O=C(Nc1ccc(Cl)c([N+](=O)[O-])c1)Nc1nc2ccccc2s1,i,·,9*,i,0.39,-9
COc1ccc2c(c1)Cc1sc(NC(=O)c3ccco3)nc1-2,i,i,i,i,-0.25,-2
Cc1ccc(C)c(N2CCN(C(=O)CCc3nc(-c4ccccc4)no3)CC2)c1,·,i,·,·,·,·
COc1ccc(Nc2nc(-c3cccc([N+](=O)[O-])c3)nc3ccccc23)c(OC)c1,i,i,i,i,-1.5,-12
O[C@@H](c1cc(C(F)(F)F)nc2c(C(F)(F)F)cccc12)[C@H]1CCCCN1,i,i,i,i,-0.02,-13
CON/C=C(\C=Nc1ccccc1)c1ncc(C(F)(F)F)cc1Cl,i,i,7*,i,0.45,-16
CC1CN(c2nc3ccccc3nc2C(C#N)C(=O)NCc2ccc3c(c2)OCO3)CC(C)O1 (centres undefined),i,i,i,23*,-0.06,-19
CN(C)CCCNS(=O)(=O)c1ccc(N2CCC(c3ccc(Cl)cc3)=N2)cc1,-11*,·,9*,i,-3.4,8.7*
Cc1ccc(S(=O)(=O)CCC(=O)Nc2sccc2C(N)=O)cc1,·,i,·,·,·,·
O=C(c1cc(Cl)ccc1Cl)N1CCN(c2ccccn2)CC1,i,i,i,i,-1.5,-8
O=S(=O)(NCCCc1ccccc1)c1ccc(Cl)cc1,i,i,i,i,-4.8*,-13
O=C(NCCCn1ccnc1)c1ccccc1Br,i,i,i,i,-0.32,-4
Cc1ccc(OCCC(=O)OCC(=O)Nc2ccc(C)c(S(=O)(=O)N3CCOCC3)c2)cc1,·,i,·,·,·,·
CN(C)c1ccc(/C=C/c2ccc3ccccc3[n+]2C)cc1,i,i,9*,i,-14*,-26
SMILES,KCNK9 inh,KCNK3 block,KCNQ1 block,KCNQ1 pot,Kir21 block,hERG rescue
CC(/C=N/n1c(-c2ccc(C)cc2)n[nH]c1=S)=C\c1ccco1,i,i,i,10*,-0.85,-6
O=C(CSc1nnnn1-c1ccccc1)NCc1cccs1,i,i,i,i,-0.06,-9
COc1ccc(C2c3ccc4ccccc4c3Oc3ncn(CCCO)c(=N)c32)cc1OC (centres undefined),i,i,i,9*,-1.4,-12
CCOc1ccc2nc(/N=C/c3c(C)[nH]n(-c4ccccc4)c3=O)sc2c1,i,i,i,55*,-0.04,58*
CC1CCN(c2ccccc2NC(=S)NC(=O)c2ccco2)CC1,i,i,i,i,0.35,4
OCC(Cc1ccccc1)Nc1c2ccccc2nc2ccccc12 (centres undefined),i,i,i,i,-8.6*,-21
COc1ccc(C(C)=O)cc1COC(=O)c1cccnc1Cl,i,i,i,i,1.1,-4
Cc1ccc(C(=O)NC(=S)N(C)C2CCCCC2)cc1,i,i,i,17*,1.2,15*
COc1cc(CNCc2ccccn2)ccc1OCc1cccc(Cl)c1,i,i,i,i,-7.6*,-9
OCCC1CN(Cc2cccn2-c2cccnc2)CCN1C1CCCCC1 (centres undefined),i,i,i,i,0.52,-15
N#C/C(=C\c1c(Oc2ccc(Cl)cc2)nc2ccccn2c1=O)C(=O)NC1CCS(=O)(=O)C1 (centres undefined),i,i,i,i,-4.4*,-19
O=C(Cc1cccs1)NCCS(=O)(=O)N1CCN(c2ccccc2F)CC1,i,i,i,i,-0.04,-13
Cc1ccnc(NC(=O)c2ccc(NS(=O)(=O)/C=C/c3ccccc3)cc2)c1,i,i,i,i,-0.8,-12
COc1ccc(CNC(=S)Nc2ccc(F)c(Cl)c2)cc1OC,i,i,i,i,-0.89,4.9*
Cc1ccc(NC(=O)CN2C(=O)S/C(=C\c3cccn3-c3cccc(C(=O)O)c3)C2=O)c(C)c1,i,i,i,i,1.4,5.4*
CCOc1ccc(N=C2NC(=O)S/C2=C\c2ccc(Cl)cc2)cc1,i,i,i,i,-0.18,11*
Cc1nnc(SCc2nnc(-c3cccs3)o2)s1,i,i,i,i,0.85,-12
Cc1cccc(N2CCN(C(=O)CNC(=O)c3cccc([N+](=O)[O-])c3)CC2)c1C,i,i,i,i,0.04,12*
Cc1ccc(NC(=O)C(C)c2cccc(C(=O)c3ccccc3)c2)cc1O (centres undefined),i,i,8*,i,-0.96,-15
